Data from ChEMBL document CHEMBL3585255, “The Cephalostatins. 24. Isolation, Structure, and Cancer Cell Growth Inhibition of Cephalostatin 20” (2015).

What was measured:
Type in all cases: functional
[1] = Cytotoxicity against human KM20L2 cells after 48 hrs by sulforhodamine B assay; details: KM-20L2, 48 h
Procedure, shortened: (§1)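 Cells in RPMI1640 with 5% fetal bovine serum were plated in 96-well plates and incubated 24 h before serial dilutions of compound were added. After 48 h exposure, cells were fixed with trichloroacetic acid and stained with sulforhodamine B, and optical density was read on a plate reader. GI50, the concentration giving 50% reduction in net protein increase, was calculated from the OD data.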

[2] = test system: DU-145; assay: Cytotoxicity against human DU145 cells after 48 hrs by sulforhodamine B assay; details: DU-145, 48 h; procedure, shortened: as §1
[3] = Cytotoxicity against human BxPC3 cells after 48 hrs by sulforhodamine B assay; details: BXPC-3, 48 h; procedure, shortened: as §1
[4] = test system: NCI-H460; assay: Cytotoxicity against human NCI-H460 cells after 48 hrs by sulforhodamine B assay; details: NCI-H460, 48 h; procedure, shortened: as §1
[5] = test system: MCF7; assay: Cytotoxicity against human MCF7 cells after 48 hrs by sulforhodamine B assay; details: MCF7, 48 h; procedure, shortened: as §1
[6] = test system: SF-268; assay: Cytotoxicity against human SF268 cells after 48 hrs by sulforhodamine B assay; details: SF-268, 48 h; procedure, shortened: as §1

Row | SMILES | GI50 [1] [nM] | GI50 [2] [nM] | GI50 [3] [nM] | GI50 [4] [nM] | GI50 [5] [nM] | GI50 [6] [nM]
1 | CO[C@H]1c2nc3c(nc2C[C@@H]2CC[C@H]4C5=C[C@@H]6O[C@]7(O[C@](C)(CO)C[C@H]7O)[C@@H](C)[C@]6(O)[C@@]5(C)[C@H](O)C[C@@H]4[C@]21C)C[C@@]1(C)[C@@H](CC[C@H]2C4=CC[C@@H]5[C@H](C)[C@@]6(OC[C@]45C(=O)C[C@@]21O)OC(C)(C)C[C@H]6O)C3 [CEPHALOSTATIN 10] | 0.7 | 8.5 | 1.3 | 0.6 | 1.4 | 3.7
2 | C[C@@H]1C[C@]2(O[C@H]3C=C4[C@@H]5CC[C@H]6Cc7nc8c(nc7C[C@]6(C)[C@H]5C[C@@H](O)[C@]4(CO)[C@H]3[C@@H]2C)C[C@@H]2CC[C@H]3C4=C[C@@H]5O[C@]6(O[C@](C)(CO)C[C@H]6O)[C@@H](C)[C@]5(O)[C@@]4(C)[C@H](O)C[C@@H]3[C@@]2(C)C8)OC1(C)C [CEPHALOSTATIN 8] | 47 | > 1100 | 26 | 15 | 26 | 150
3 | C[C@@H]1[C@H]2C[C@@H]3O[C@@]34[C@]3(O)CC[C@H]5Cc6nc7c(nc6C[C@]5(C)C3=CC(=O)[C@]24CO[C@]12OC(C)(C)[C@@H](C)[C@H]2O)C[C@@H]1CC[C@H]2C3=C[C@@H]4O[C@]5(O[C@](C)(CO)C[C@H]5O)[C@@H](C)[C@]4(O)[C@@]3(C)[C@H](O)C[C@@H]2[C@@]1(C)C7 [CEPHALOSTATIN 15] | 63 | 140 | 50 | 68 | 45 | 63
4 | C[C@@H]1[C@]2(O[C@H]3C=C4[C@@H]5CC[C@H]6Cc7nc8c(nc7C[C@]6(C)[C@H]5C[C@@H](O)[C@]4(C)[C@]31O)C[C@@H]1CC[C@H]3C4=C[C@@H]5O[C@]6(O[C@](C)(CO)C[C@H]6O)[C@@H](C)[C@]5(O)[C@@]4(C)[C@H](O)C[C@@H]3[C@@]1(C)[C@H]8O)O[C@](C)(CO)C[C@H]2O [CEPHALOSTATIN 13] | 470 | 1100 | 310 | 370 | 290 | 340
5 | C[C@@H]1[C@]2(O[C@H]3C=C4[C@@H]5CC[C@H]6Cc7nc8c(nc7C[C@]6(C)[C@H]5C[C@@H](O)[C@]4(C)[C@]31O)C[C@@H]1CC[C@H]3C4=CC[C@@H]5[C@H](C)[C@@]6(OC[C@]45C(=O)C[C@]3(O)[C@@]1(C)C8)OC(C)(C)[C@@H](C)[C@H]6O)O[C@](C)(CO)C[C@H]2O [CEPHALOSTATIN 3] | 0.096 | 0.16 | 0.043 | 0.043 | 0.032 | 0.58
6 | C[C@@H]1[C@]2(O[C@H]3C=C4[C@@H]5CC[C@H]6Cc7nc8c(nc7C[C@]6(C)[C@H]5C[C@@H](O)[C@]4(C)[C@]31O)C[C@@H]1CC[C@H]3[C@@]45O[C@@H]4C[C@@H]4[C@H](C)[C@@]6(OC[C@@]45C(=O)C[C@]3(O)[C@@]1(C)C8)OC(C)(C)C[C@H]6O)O[C@](C)(CO)C[C@H]2O [CEPHALOSTATIN 4] | 39 | 31 | 36 | 44 | 43 | 21
7 | C[C@@H]1[C@]2(O[C@H]3C=C4[C@@H]5CC[C@H]6Cc7nc8c(nc7C[C@]6(C)[C@H]5C[C@@H](O)[C@]4(C)[C@]31O)C[C@@H]1CC[C@H]3C4=C[C@@H]5O[C@]6(O[C@](C)(CO)C[C@H]6O)[C@@H](C)[C@]5(O)[C@@]4(C)[C@H](O)C[C@@H]3[C@@]1(C)C8)O[C@](C)(CO)C[C@H]2O [CEPHALOSTATIN 12] | 38 | 440 | 31 | 37 | 33 | 150
